Measured values from different studies.
Lines come from different studies, so protocols differ.
Target: Carbonic anhydrase 1 (CA1, Homo sapiens, UniProt P00915)
Read-out: enzyme activity
Mode: inhibitor

`O=C(Nc1ccc2c(c1)C=CCP(=O)(O)O2)c1ccc(F)cc1` has a Ki of over 10000 nM (stopped-flow).
For `Cc1cc(=O)oc2cc(OCCCC[Se]C#N)ccc12`, the Ki was over 100000 nM (stopped-flow).
The IC50 of `Cc1ccc([C@H]2[C@H](C(=O)c3cccs3)[C@@H](c3cccs3)[C@@H]3c4ccccc4/C(=N/NC(N)=S)[C@@H]32)cc1` (racemic) is reported as 1670 nM (absorbance).
For `O=C(Nc1ccc2c(c1)C=CCP(=O)(O)O2)c1ccc([N+](=O)[O-])cc1`, the Ki was over 10000 nM (stopped-flow).
`N#C[Se]Cc1cc(=O)oc2cc(O)ccc12` gave a Ki of over 100000 nM (stopped-flow).
`O=C(Nc1cccc(C(F)(F)F)c1)Nc1ccc2c(c1)C=CCP(=O)(O)O2` has a Ki of over 10000 nM (stopped-flow).
With `NC(=S)N/N=C1/c2ccccc2[C@@H]2[C@H]1[C@@H](c1ccccc1)[C@H](C(=O)c1ccccc1)[C@H]2c1ccccc1` (racemic) the IC50 was 1550 nM (absorbance).
With `CC(C)c1cc2c(c(O)c1O)[C@@]13CCCC(C)(C)[C@@H]1[C@H](OC3=O)[C@H]2O` the Ki was 0.12 nM.
With `O=C(Nc1ccc2c(c1)C=CCP(=O)(O)O2)c1ccccc1I` the Ki was over 10000 nM (stopped-flow).
With `CC(C)c1cc2c(c(O)c1O)[C@@]13CCCC(C)(C)[C@@H]1[C@@H](O)[C@@H]2OC3=O` the IC50 was 1.63 nM.
`NC(=S)N/N=C1/c2ccccc2[C@@H]2[C@H]1[C@@H](c1ccc(C(F)(F)F)cc1)[C@H](C(=O)c1ccc(C(F)(F)F)cc1)[C@H]2c1ccc(C(F)(F)F)cc1` (racemic) gave an IC50 of 570 nM (absorbance).
For `CC(C)c1cc2c(c(O)c1O)[C@@]1(C(=O)O)CCCC(C)(C)[C@@H]1CC2`, the IC50 was 3.1 nM.
The Ki of `CCOP1(=O)CC=Cc2cc(N)ccc2O1` (stereo not drawn) is reported as over 10000 nM (stopped-flow).
The Ki of `CC(C)c1cc2c(c(O)c1O)[C@@]13CCCC(C)(C)[C@@H]1C[C@@H]2OC3=O` is reported as 2.3 nM.
`NC(=S)N/N=C1/c2ccccc2[C@@H]2[C@H]1[C@@H](c1ccc(F)cc1)[C@H](C(=O)c1ccc(F)cc1)[C@H]2c1ccc(F)cc1` (racemic) has an IC50 of 293 nM (absorbance).
